According to ChEMBL document CHEMBL5325402, “Exploration of novel hexahydropyrrolo[1,2-e]imidazol-1-one derivatives as antiviral agents against ZIKV and USUV” (Eur J Med Chem, 2023):
In brackets after ≈: the same amount, converted by molar mass. Activity calls are given as the source filed them. The rule behind the calls is not given here.

Assays:
[1] = Aqueous solubility in deionized water containing 1.38% DMSO; type: physicochemical
[2] = test system: Zika virus; assay: Antiviral activity against ZIKV MR766 infected in African green monkey Vero cells assessed as viral growth inhibition at 0.13 to 100 uM pretreated with cells 2 hrs prior to viral infection by time of addition assay; type: functional, organism-based; conditions: dose 0.13-100 µM
In short: (§1)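 Time-of-addition assay in Vero. Serial dilutions (100 to 0.13 μM) were added to cells 24 h or 2 h before infection, during the 2 h infection, or post-infection for 24 h (USUV) or 30 h (ZIKV). Cells were fixed in cold acetone-methanol (50:50) and infected cells detected by indirect immunostaining. EC50/EC90 came from variable-slope sigmoidal fits; mean of three independent experiments.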

[3] = test system: Zika virus; assay: Antiviral activity against ZIKV MR766 infected in human Huh-7 cells assessed as reduction in viral replication pretreated with virus for 1 hr followed by infection of cells with compound treated-virus for 30 hrs by focus reduction assay; type: functional, organism-based; conditions: for EC50: MR766, Huh-7; for EC90: MR766, Huh-7, time 31 hrs
In short: (§2)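 Dose-response: serial dilutions (100 to 0.13 μM) preincubated 1 h at 37 °C with virus (MOI 0.02), then added to cells for 20 h (USUV) or 30 h (ZIKV) in 2% FBS DMEM. Cells per well: Vero 1.2 × 10^4, A549 1.3 × 10^4, Huh7 1.6 × 10^4. Foci immunostained and counted. EC50/EC90 fitted by variable-slope sigmoidal curve, mean of three independent experiments.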

[4] = Solubility in DMSO at 25 degreeC; type: physicochemical
[5] = Selectivity index, ratio of CC50 for African green monkey Vero cells infected with USUV 3345 isolate Arb276 to EC50 for USUV 3345 isolate Arb276 infected in African green monkey Vero cells; type: toxicity, cell-based; conditions: read-out: Ratio CC50/EC50
[6] = Selectivity index, ratio of CC50 for African green monkey Vero cells infected with ZIKV MR766 to EC50 for ZIKV MR766 infected in African green monkey Vero cells; type: toxicity, cell-based; conditions: read-out: Ratio CC50/EC50
[7] = Cytotoxicity against African green monkey Vero cells infected with ZIKV MR766 pretreated with virus for 1 hr followed by infection of cells with compound treated-virus for 30 hrs by MTS assay; type: toxicity, cell-based; conditions: chlorocebus sabaeus
In short: (§3)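 MTS viability assay. Cells were treated under the same conditions as the antiviral assays. Absorbance was expressed as % of medium-only cells, and CC50 was derived from the curve. Seeding densities were 1.2 × 10^4/well for Vero, 1.3 × 10^4/well for A549 and 1.6 × 10^4/well for Huh7. DMEM with 2% FBS.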

[8] = Cytotoxicity against human Huh-7 cells infected with USUV 3345 isolate Arb276 pretreated with virus for 1 hr followed by infection of cells with compound treated-virus for 20 hrs by MTS assay; type: toxicity, cell-based; in short: as §3
[9] = test system: Usutu virus; assay: Antiviral activity against USUV 3345 isolate Arb276 infected in African green monkey Vero cells assessed as viral growth inhibition at 0.13 to 100 uM treated immediately after viral infection for 2 hrs by time of addition assay; type: functional, organism-based; conditions: dose 0.13-100 µM, in the assay text read “during viral infection” for “immediately after viral infection”; in short: as §1
[10] = Cytotoxicity against human Huh-7 cells infected with ZIKV MR766 pretreated with virus for 1 hr followed by infection of cells with compound treated-virus for 30 hrs by MTS assay; type: toxicity, cell-based; in short: as §3
[11] = test system: Usutu virus; assay: Antiviral activity against USUV 3345 isolate Arb276 infected in African green monkey Vero cells assessed as titer reduction in viral progeny production at 15 uM treated for 2 hrs followed by virus removal and subsequent addition of medium containing compound measured after 48 hrs by focus reduction assay; type: functional, organism-based; conditions: time 50.0 hrs
In short: (§4)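 Vero cells seeded 6.5 × 10^4/well, exposed in duplicate for 2 h at 37 °C to virus (MOI 0.1) mixed with compound at 5 or 15 μM. After three washes, medium containing compound was added for 48 h. Supernatants were clarified and titred on Vero by focus reduction (USUV, FFU/ml) or plaque assay (ZIKV, PFU/ml). DMSO-matched infected controls; mean of three experiments.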

[12] = Cytotoxicity against African green monkey Vero cells infected with USUV 3345 isolate Arb276 pretreated with virus for 1 hr followed by infection of cells with compound treated-virus for 20 hrs by MTS assay; type: toxicity, cell-based; conditions: chlorocebus sabaeus; in short: as §3
[13] = test system: Usutu virus; assay: Antiviral activity against USUV 3345 isolate Arb276 infected in African green monkey Vero cells assessed as viral growth inhibition at 0.13 to 100 uM pretreated with cells 2 hrs prior to viral infection by time of addition assay; type: functional, organism-based; conditions: dose 0.13-100 µM; in short: as §1
[14] = test system: Zika virus; assay: Antiviral activity against ZIKV MR766 infected in African green monkey Vero cells assessed as titer reduction in viral progeny production at 15 uM treated for 2 hrs followed by virus removal and subsequent addition of medium containing compound measured after 48 hrs by plaque reduction assay; type: functional, organism-based; conditions: time 50.0 hrs; in short: as §4
[15] = test system: Usutu virus; assay: Antiviral activity against USUV 3345 isolate Arb276 infected in African green monkey Vero cells assessed as viral growth inhibition at 0.13 to 100 uM treated immediately after viral infection for 24 hrs by time of addition assay; type: functional, organism-based; conditions: dose 0.13-100 µM; in short: as §1
[16] = test system: Zika virus; assay: Antiviral activity against ZIKV MR766 infected in African green monkey Vero cells assessed as reduction in viral replication pretreated with virus for 1 hr followed by infection of cells with compound treated-virus for 30 hrs by focus reduction assay; type: functional, organism-based; conditions: for EC90: time 31 hrs
[17] = Cytotoxicity against human A549 cells infected with ZIKV MR766 pretreated with virus for 1 hr followed by infection of cells with compound treated-virus for 30 hrs by MTS assay; type: toxicity, cell-based; in short: as §3
[18] = test system: Zika virus; assay: Antiviral activity against ZIKV MR766 infected in human A549 cells assessed as reduction in viral replication pretreated with virus for 1 hr followed by infection of cells with compound treated-virus for 30 hrs by focus reduction assay; type: functional, organism-based; conditions: for EC90: time 31 hrs; in short: as §2
[19] = test system: Zika virus; assay: Antiviral activity against ZIKV MR766 infected in African green monkey Vero cells assessed as viral growth inhibition at 0.13 to 100 uM pretreated with cells 24 hrs prior to viral infection by time of addition assay; type: functional, organism-based; conditions: dose 0.13-100 µM; in short: as §1
[20] = Cytotoxicity against human A549 cells infected with USUV 3345 isolate Arb276 pretreated with virus for 1 hr followed by infection of cells with compound treated-virus for 20 hrs by MTS assay; type: toxicity, cell-based; in short: as §3
[21] = test system: Usutu virus; assay: Antiviral activity against USUV 3345 isolate Arb276 infected in human Huh-7 cells assessed as reduction in viral replication pretreated with virus for 1 hr followed by infection of cells with compound treated-virus for 20 hrs by focus reduction assay; type: functional, organism-based; conditions: Usutu virus, 3345, Huh-7; for EC90: time 21 hrs; in short: as §2
[22] = test system: Usutu virus; assay: Antiviral activity against USUV 3345 isolate Arb276 infected in African green monkey Vero cells assessed as viral growth inhibition at 11 to 100 uM pretreated with virus for 1 hr followed by infection of cells with compound treated-virus for 20 hrs by focus reduction assay relative to control; type: functional; conditions: dose 11-100 µM, time 21 hrs
In short: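 Virus (MOI 0.02) preincubated with compound 1 h at 37 °C, then mixture put on Vero cells (1.2 × 10^4/well, seeded the day before) in DMEM with 2% FBS for 30 h (ZIKV) or 20 h (USUV) at 37 °C. Fixed in cold acetone-methanol, foci immunostained with anti-flavivirus E 4G2 antibody and counted. % infection is relative to DMSO-treated wells. Screen used 100, 33 and 11 μM.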

Row | Compound | solubility [1] | Activity [2] | EC50 [3] | EC90 [3] | solubility [4] | selectivity ratio [5] | selectivity ratio [6] | CC50 at 31 h [7] | CC50 at 21 h [8] | Activity [9] | CC50 at 31 h [10] | Activity [11] | CC50 at 21 h [12] | Activity [13] | Activity [14] | Activity [15] | EC50 [16] | EC90 [16] | CC50 at 31 h [17] | EC50 [18] | other results
1 | O=C1C[C@H](c2ccc([C@H]3N(c4ccc([N+](=O)[O-])cc4)C(=O)[C@@H]4CCCN43)cc2)O[C@@H]1CO | > 0.897 mg/mL | inactive | 2.36 µM | 4.19 µM | 130 mg/mL (≈ 297 mM) | > 181 | > 51 | > 500 µM | > 500 µM | inactive | > 500 µM | Active | > 500 µM | inactive | Active | Active | 9.73 µM | 15.4 µM | > 500 µM | 3.8 µM | EC90 [18]: 10.2 µM; Activity [19]: Active; CC50 at 21 h [20]: > 500 µM; EC50 [21]: 4 µM; EC90 [21]: 6.28 µM; inhibition (INH) [22]: 100%
2 | O=C1[C@@H]2CCCN2[C@@H](c2ccc([C@H]3C[C@@H](O)[C@@H](CO)O3)cc2)N1c1ccc([N+](=O)[O-])cc1 | > 0.947 mg/mL | inactive | 2.26 µM | 4.26 µM | 96 mg/mL (≈ 218 mM) | > 198 | > 63 | > 500 µM | > 500 µM | inactive | > 500 µM | Active | > 500 µM | inactive | Active | Active | 7.96 µM | 12.3 µM | > 500 µM | 3.95 µM | EC90 [18]: 10.9 µM; Activity [19]: Active; CC50 at 21 h [20]: > 500 µM; EC50 [21]: 3.91 µM; EC90 [21]: 5.77 µM; inhibition (INH) [22]: 100%
